In ChEMBL document CHEMBL3244306, “Folate analogues altered in the C9-N10 bridge region: N10-Toxylisohomofolic acid and N10-Toxylisohomoaminopterin” (1978):
Values after ≈ are worked out from the molar mass of the structure shown. Active and inactive are the calls of the source. The calls are words filed in the database; no cut-off is given here.

Legend:
[1] = target: Dihydrofolate reductase (Lactobacillus casei) (UniProt P00381); assay: Inhibition of Lactobacillus casei DHFR at 1 X 10^-4 M relative to control; details: Lacticaseibacillus casei
[2] = target: T1, Thymidylate synthase (Lactobacillus casei) (UniProt P00469); assay: Inhibition of Lactobacillus casei thymidylate synthase assessed as conversion of dUMP32 to dTP32PP at 1 X 10^-4 M after 30 mins relative to control; details: Lacticaseibacillus casei
T1 sequence (whole entry): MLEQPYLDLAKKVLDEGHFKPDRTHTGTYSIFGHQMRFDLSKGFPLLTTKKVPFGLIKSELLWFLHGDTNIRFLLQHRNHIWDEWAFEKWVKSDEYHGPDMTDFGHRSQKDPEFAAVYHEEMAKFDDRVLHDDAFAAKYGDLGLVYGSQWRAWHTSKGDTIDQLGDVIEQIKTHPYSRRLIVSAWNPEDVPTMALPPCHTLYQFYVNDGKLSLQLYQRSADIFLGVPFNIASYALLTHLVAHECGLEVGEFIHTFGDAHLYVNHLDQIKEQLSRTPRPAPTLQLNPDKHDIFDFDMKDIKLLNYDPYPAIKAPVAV

Lacticaseibacillus casei [3] = assay: Inhibition of 5-[14C]methyltetrahydrofolate uptake in Lactobacillus casei at 1.6 X 10^-6 M relative to control; type: functional
Procedure, shortened: (§1)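 Cells (1.0 × 10⁹, 1.0 mg dry weight) in 0.1 M potassium phosphate pH 6.5 with 1% glucose and […] (40000 cpm) 5-[¹⁴C]methyltetrahydrofolate, 1.0 mL total. Incubated 1 min at 37 °C, then stopped by membrane filtration with three ice-cold saline washes. Dried filters were scintillation counted. Uptake is compared with a control.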

[4] = target: T1, Thymidylate synthase (Lactobacillus casei); assay: Inhibition of Lactobacillus casei thymidylate synthase assessed as conversion of dUMP32 to dTP32PP at 6 X 10^-5 M after 30 mins relative to control; details: Lacticaseibacillus casei
Lacticaseibacillus casei [5] = assay: Antibacterial activity against Lactobacillus casei ATCC 7469 assessed as growth inhibition; type: functional
Enterococcus faecium [6] = assay: Antibacterial activity against Streptococcus faecium ATCC 8043 assessed as growth inhibition; type: functional
Lacticaseibacillus casei [7] = assay: Antibacterial activity against methotrexate-resistant Lactobacillus casei assessed as growth inhibition up to 4 ug/ml; type: functional, organism-based
Enterococcus faecium [8] = assay: Antibacterial activity against methotrexate-resistant Streptococcus faecium assessed as growth inhibition up to 4 ug/ml; type: functional, organism-based
Pediococcus = assay: Antimicrobial activity against Pediococcus cerevisiae ATCC 8081 assessed as growth inhibition; type: functional
Lacticaseibacillus casei [9] = assay: Inhibition of 5-[14C]methyltetrahydrofolate uptake in Lactobacillus casei at 4 X 10^-7 M relative to control; type: functional; procedure, shortened: as §1
Lacticaseibacillus casei [10] = assay: Inhibition of 5-[14C]methyltetrahydrofolate uptake in Lactobacillus casei at 1 X 10^-4 M relative to control; type: functional; procedure, shortened: as §1
Lacticaseibacillus casei [11] = assay: Inhibition of 5-[14C]methyltetrahydrofolate uptake in Lactobacillus casei at 1.5 X 10^-5 M relative to control; type: functional; procedure, shortened: as §1
[12] = target: Dihydrofolate reductase (Lactobacillus casei) (UniProt P00381); assay: Inhibition of Lactobacillus casei DHFR at 6.2 X 10^-5 M relative to control; details: Lacticaseibacillus casei

Chain of Dihydrofolate reductase (Lactobacillus casei) (P00381 whole entry): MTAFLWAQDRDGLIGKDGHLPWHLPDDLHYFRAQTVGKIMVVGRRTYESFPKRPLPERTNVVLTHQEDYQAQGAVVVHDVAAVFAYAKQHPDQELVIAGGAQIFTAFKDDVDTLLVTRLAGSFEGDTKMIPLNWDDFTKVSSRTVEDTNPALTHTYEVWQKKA

SMILES | inhibition [1] [%] | inhibition [2] [%] | inhibition [4] [%] | growth inhibition (GI) (Lacticaseibacillus casei [7]) | growth inhibition (GI) (Enterococcus faecium [8]) | growth inhibition (GI) (Pediococcus) | inhibition at 0.4 µM (Lacticaseibacillus casei [9]) [%] | other results
Cc1ccc(S(=O)(=O)N(Cc2ccc(C(=O)N[C@@H](CCC(=O)O)C(=O)O)cc2)Cc2cnc3nc(N)nc(O)c3n2)cc1 | 32 | – | 12 | inactive | inactive | inactive | 50 | growth inhibition (GI) (Lacticaseibacillus casei [5]): inactive; growth inhibition (GI) (Enterococcus faecium [6]): inactive
COC(=O)c1ccc(CN(CC2=Nc3c(N)nc(N)nc3NC2)S(=O)(=O)c2ccc(C)cc2)cc1 | 0 | 0 | – | – | – | – | – | inhibition at 100 µM (Lacticaseibacillus casei [10]): 32%
Cc1ccc(S(=O)(=O)N(Cc2ccc(C(=O)N[C@@H](CCC(=O)O)C(=O)O)cc2)Cc2cnc3nc(N)nc(N)c3n2)cc1 | – | 20 | – | inactive | inactive | inactive | 50 | GI50 (Lacticaseibacillus casei [5]): 0.2 µg/mL (≈ 0.329 µM); GI50 (Enterococcus faecium [6]): 3.8 µg/mL (≈ 6.24 µM); inhibition [12]: 50%

Now from value to compound, other results behind:

inhibition [1] [%] | inhibition [2] [%] | inhibition [4] [%] | SMILES | growth inhibition (GI) (Lacticaseibacillus casei [7]) | growth inhibition (GI) (Enterococcus faecium [8]) | growth inhibition (GI) (Pediococcus) | inhibition at 0.4 µM (Lacticaseibacillus casei [9]) [%] | other results
17 | 0 | – | Cc1ccc(S(=O)(=O)N(Cc2ccc(C(=O)O)cc2)Cc2cnc3nc(N)nc(N)c3n2)cc1 | – | – | – | – | inhibition at 1.6 µM (Lacticaseibacillus casei [3]): 50%
25 | – | 15 | Cc1ccc(S(=O)(=O)N(Cc2ccc(C(=O)O)cc2)Cc2cnc3nc(N)nc(O)c3n2)cc1 | – | – | – | – | –
23 | – | 16 | COC(=O)c1ccc(CN(Cc2cnc3nc(N)nc(O)c3n2)S(=O)(=O)c2ccc(C)cc2)cc1 | – | – | – | – | inhibition at 15 µM (Lacticaseibacillus casei [11]): 50%
